In ChEMBL document CHEMBL4359928, “Scaffold Morphing To Identify Novel DprE1 Inhibitors with Antimycobacterial Activity” (ACS Med Chem Lett, 2019):
Values after ≈ are worked out from the molar mass of the structure shown.

What was measured:
[1] = tested on: Mycobacterium tuberculosis; assay: Antimycobacterial activity against Mycobacterium tuberculosis H37Rv assessed as reduction in bacterial cell growth by resazurin reduction method; type: functional
[2] = Inhibition of DprE1 in Mycobacterium tuberculosis
[3] = tested on: Mycobacterium tuberculosis; assay: Bactericidal activity against Mycobacterium tuberculosis; type: functional
[4] = Clearance in rat; type: ADME; details: in vivo
[5] = Lipophilicity, logD of compound; type: physicochemical; details: octanol/water
[6] = Aqueous solubility of DMSO-dried solid compounds; type: physicochemical; details: buffer
[7] = Protein binding in human plasma assessed as free fraction; type: ADME, cell-free
[8] = Permeability across apical to basolateral side in human Caco2 cells; type: ADME, cell-based; details: Caco-2, read-out: permeability
[9] = Permeability across basolateral to apical side in human Caco2 cells; type: ADME, cell-based; details: Caco-2, read-out: permeability
Cytochrome P450 1A2 = Cytochrome P450 1A2 (Homo sapiens, UniProt P05177); assay: Inhibition of CYP1A2 (unknown origin); type: ADME
Chain of Cytochrome P450 1A2 (P05177 whole entry): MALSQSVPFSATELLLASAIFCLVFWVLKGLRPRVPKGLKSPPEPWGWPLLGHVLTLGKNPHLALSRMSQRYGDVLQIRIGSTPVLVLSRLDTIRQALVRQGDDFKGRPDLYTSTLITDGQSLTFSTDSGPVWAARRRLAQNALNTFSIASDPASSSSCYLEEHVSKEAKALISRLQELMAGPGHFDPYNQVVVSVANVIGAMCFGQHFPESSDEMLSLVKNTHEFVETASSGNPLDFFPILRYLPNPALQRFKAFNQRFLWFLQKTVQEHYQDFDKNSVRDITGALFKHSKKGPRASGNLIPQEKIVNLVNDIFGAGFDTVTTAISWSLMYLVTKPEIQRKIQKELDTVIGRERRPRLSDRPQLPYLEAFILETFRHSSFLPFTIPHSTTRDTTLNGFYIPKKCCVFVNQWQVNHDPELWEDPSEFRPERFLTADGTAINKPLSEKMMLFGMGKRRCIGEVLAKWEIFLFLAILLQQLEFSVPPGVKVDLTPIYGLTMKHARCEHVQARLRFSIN

Cytochrome P450 2C9 = Cytochrome P450 2C9 (Homo sapiens, UniProt P11712); assay: Inhibition of CYP2C9 (unknown origin); type: ADME
Chain of Cytochrome P450 2C9 (P11712 whole entry): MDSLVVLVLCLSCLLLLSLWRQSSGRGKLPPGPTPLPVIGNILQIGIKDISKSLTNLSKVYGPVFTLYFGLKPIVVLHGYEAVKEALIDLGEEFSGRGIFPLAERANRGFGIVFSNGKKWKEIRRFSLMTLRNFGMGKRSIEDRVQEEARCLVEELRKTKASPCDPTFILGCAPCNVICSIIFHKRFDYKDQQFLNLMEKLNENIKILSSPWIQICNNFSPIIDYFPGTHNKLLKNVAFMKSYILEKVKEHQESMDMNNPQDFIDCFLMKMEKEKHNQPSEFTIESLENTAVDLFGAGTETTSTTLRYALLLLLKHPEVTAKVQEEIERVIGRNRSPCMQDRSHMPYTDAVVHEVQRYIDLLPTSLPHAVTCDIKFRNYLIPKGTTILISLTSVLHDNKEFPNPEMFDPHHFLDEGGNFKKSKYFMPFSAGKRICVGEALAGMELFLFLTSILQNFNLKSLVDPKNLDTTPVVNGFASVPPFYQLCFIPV

Cytochrome P450 2C19 = Cytochrome P450 2C19 (Homo sapiens, UniProt P33261); assay: Inhibition of CYP2C19 (unknown origin); type: ADME
Chain of Cytochrome P450 2C19 (P33261 whole entry): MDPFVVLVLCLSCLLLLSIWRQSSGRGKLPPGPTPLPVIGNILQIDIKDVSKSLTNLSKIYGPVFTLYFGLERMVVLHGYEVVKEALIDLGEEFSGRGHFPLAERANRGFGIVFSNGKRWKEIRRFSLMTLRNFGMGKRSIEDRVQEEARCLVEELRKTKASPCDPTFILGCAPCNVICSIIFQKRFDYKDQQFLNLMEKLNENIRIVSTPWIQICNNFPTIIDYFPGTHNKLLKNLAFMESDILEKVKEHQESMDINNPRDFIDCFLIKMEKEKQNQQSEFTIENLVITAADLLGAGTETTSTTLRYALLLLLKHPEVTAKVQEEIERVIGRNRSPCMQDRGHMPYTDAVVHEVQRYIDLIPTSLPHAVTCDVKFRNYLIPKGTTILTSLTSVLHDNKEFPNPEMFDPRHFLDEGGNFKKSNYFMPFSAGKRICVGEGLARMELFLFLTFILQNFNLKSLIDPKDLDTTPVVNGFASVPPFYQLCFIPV

Cytochrome P450 2D6 = Cytochrome P450 2D6 (Homo sapiens, UniProt P10635); assay: Inhibition of CYP2D6 (unknown origin); type: ADME
Chain of Cytochrome P450 2D6 (P10635 whole entry): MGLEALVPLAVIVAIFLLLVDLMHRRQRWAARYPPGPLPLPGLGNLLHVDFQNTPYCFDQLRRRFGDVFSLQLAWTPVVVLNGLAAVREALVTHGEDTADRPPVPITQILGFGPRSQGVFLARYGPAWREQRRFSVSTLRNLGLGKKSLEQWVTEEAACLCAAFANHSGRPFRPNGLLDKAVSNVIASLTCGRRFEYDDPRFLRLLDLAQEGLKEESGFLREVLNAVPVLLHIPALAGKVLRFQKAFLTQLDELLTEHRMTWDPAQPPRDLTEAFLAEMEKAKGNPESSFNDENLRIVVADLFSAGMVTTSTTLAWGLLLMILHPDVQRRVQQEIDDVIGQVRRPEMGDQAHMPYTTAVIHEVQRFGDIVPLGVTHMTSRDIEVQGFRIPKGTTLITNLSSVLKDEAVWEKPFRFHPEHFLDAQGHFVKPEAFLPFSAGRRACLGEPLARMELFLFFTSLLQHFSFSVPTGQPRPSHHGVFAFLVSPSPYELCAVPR

Cytochrome P450 3A4 = Cytochrome P450 3A4 (Homo sapiens, UniProt P08684); assay: Inhibition of CYP3A4 (unknown origin); type: ADME
Chain of Cytochrome P450 3A4 (P08684 whole entry): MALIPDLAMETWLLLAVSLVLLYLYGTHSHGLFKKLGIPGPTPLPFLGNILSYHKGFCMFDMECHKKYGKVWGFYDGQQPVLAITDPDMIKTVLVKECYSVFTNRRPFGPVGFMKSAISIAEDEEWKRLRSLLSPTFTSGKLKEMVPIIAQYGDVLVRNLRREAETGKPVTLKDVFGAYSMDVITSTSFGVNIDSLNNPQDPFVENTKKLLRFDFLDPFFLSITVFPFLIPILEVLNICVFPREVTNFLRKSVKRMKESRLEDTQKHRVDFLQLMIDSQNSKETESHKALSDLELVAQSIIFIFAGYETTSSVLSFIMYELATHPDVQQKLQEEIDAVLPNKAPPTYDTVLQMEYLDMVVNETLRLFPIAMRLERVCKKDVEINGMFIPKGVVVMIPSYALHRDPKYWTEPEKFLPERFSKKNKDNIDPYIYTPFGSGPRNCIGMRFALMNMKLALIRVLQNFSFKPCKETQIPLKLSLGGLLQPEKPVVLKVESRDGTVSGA

[10] = molecular target: Voltage-gated inwardly rectifying potassium channel KCNH2 (Homo sapiens, UniProt Q12809); assay: Inhibition of human ERG
Chain of Voltage-gated inwardly rectifying potassium channel KCNH2 (Q12809 whole entry): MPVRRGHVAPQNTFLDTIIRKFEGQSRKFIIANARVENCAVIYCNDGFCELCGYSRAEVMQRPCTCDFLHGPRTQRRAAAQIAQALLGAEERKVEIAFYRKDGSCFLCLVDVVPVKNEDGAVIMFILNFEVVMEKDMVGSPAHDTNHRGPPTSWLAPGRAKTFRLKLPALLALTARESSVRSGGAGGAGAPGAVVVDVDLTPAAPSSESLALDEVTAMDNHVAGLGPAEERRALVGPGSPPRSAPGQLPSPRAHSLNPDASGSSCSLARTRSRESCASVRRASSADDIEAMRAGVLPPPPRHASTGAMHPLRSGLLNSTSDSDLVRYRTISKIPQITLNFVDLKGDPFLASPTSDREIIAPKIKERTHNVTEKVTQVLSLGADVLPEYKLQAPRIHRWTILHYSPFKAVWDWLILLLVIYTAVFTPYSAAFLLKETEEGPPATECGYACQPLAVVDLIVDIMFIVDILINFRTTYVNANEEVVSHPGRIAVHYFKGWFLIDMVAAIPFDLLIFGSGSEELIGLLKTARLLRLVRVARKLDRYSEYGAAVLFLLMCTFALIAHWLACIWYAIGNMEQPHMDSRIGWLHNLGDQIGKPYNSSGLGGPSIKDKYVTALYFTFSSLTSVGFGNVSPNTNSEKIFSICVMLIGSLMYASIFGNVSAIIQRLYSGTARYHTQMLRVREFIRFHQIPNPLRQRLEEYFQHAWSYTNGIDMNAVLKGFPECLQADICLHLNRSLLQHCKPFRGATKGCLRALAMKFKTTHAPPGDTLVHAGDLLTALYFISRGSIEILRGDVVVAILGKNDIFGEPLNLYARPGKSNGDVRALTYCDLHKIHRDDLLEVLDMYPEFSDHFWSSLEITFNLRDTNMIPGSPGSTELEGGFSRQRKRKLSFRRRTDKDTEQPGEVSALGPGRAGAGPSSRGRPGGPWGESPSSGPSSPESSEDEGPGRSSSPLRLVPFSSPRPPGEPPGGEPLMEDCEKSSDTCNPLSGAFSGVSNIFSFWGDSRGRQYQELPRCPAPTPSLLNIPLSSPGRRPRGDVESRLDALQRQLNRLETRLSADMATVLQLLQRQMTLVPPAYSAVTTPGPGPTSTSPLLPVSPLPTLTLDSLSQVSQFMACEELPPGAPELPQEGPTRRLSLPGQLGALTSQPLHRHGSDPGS

[11] = tested on: Mycobacterium tuberculosis; assay: Bactericidal activity against Mycobacterium tuberculosis infected in mouse assessed as reduction in colony forming unit at 1 to 2 times of antimycobacterial MIC incubated for 10 days; type: functional
[12] = tested on: Mycobacterium tuberculosis; assay: Bactericidal activity against Mycobacterium tuberculosis infected in human THP1 cells assessed as reduction in colony forming unit at antimycobacterial MIC incubated for 7 days; type: functional
[13] = tested on: Mycolicibacterium smegmatis; assay: Antimycobacterial activity against Mycobacterium smegmatis mc2 155 assessed as reduction in bacterial cell growth by resazurin reduction method; type: functional
[14] = Tmax in mouse at MIC in presence of CYP pan inhibitor 1-aminobenzotriazole; type: ADME; details: in vivo
[15] = Oral bioavailability in rat; type: ADME, organism-based; details: in vivo
[16] = Cmax in BALB/c mouse infected with Mycobacterium tuberculosis H37Rv at 10 mg/kg, po administered for 4 weeks starting from day 28 post infection; type: ADME, organism-based; design: dose 10 mg/kg, route oral; details: in vivo
How it was run: (§1)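 Male BALB/c mice with chronic TB, aerosol-infected, given 10 or 30 mg/kg orally in multiple doses over a 4-week course that began 28 days post-infection. Plasma concentration–time profiles were taken from infected animals. PK parameters are reported as mean ± SD, n = 3.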

[17] = Tmax in BALB/c mouse infected with Mycobacterium tuberculosis H37Rv at 10 mg/kg, po administered for 4 weeks starting from day 28 post infection; type: ADME, organism-based; details: in vivo; how it was run: as §1
[18] = AUC (0 to infinity) in BALB/c mouse infected with Mycobacterium tuberculosis H37Rv at 10 mg/kg, po administered for 4 weeks starting from day 28 post infection; type: ADME, organism-based; design: dose 10 mg/kg, time infinity, route oral; details: in vivo; how it was run: as §1
[19] = Half life in BALB/c mouse infected with Mycobacterium tuberculosis H37Rv at 10 mg/kg, po administered for 4 weeks starting from day 28 post infection; type: ADME, organism-based; details: in vivo; how it was run: as §1
[20] = Cmax in BALB/c mouse infected with Mycobacterium tuberculosis H37Rv at 30 mg/kg, po administered for 4 weeks starting from day 28 post infection; type: ADME, organism-based; design: dose 30 mg/kg, route oral; details: in vivo; how it was run: as §1
[21] = Tmax in BALB/c mouse infected with Mycobacterium tuberculosis H37Rv at 30 mg/kg, po administered for 4 weeks starting from day 28 post infection; type: ADME, organism-based; details: in vivo; how it was run: as §1
[22] = AUC (0 to infinity) in BALB/c mouse infected with Mycobacterium tuberculosis H37Rv at 30 mg/kg, po administered for 4 weeks starting from day 28 post infection; type: ADME, organism-based; design: dose 30 mg/kg, route oral, time infinity; details: in vivo; how it was run: as §1
[23] = Half life in BALB/c mouse infected with Mycobacterium tuberculosis H37Rv at 30 mg/kg, po administered for 4 weeks starting from day 28 post infection; type: ADME, organism-based; details: in vivo; how it was run: as §1
[24] = tested on: Mycobacterium tuberculosis; assay: Antimycobacterial activity against Mycobacterium tuberculosis H37Rv infected in BALB/c mouse assessed as reduction in bacterial burden in mouse lung at 30 mg/kg, po administered for 4 weeks starting from day 28 post infection; type: functional
How it was run: (§2)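 Chronic TB model in BALB/c mice infected by the aerosol route. Oral treatment began 28 days post-infection and ran 4 weeks. Bacterial burden was read as log10 CFU in lungs and spleen.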

[25] = tested on: Mycobacterium tuberculosis; assay: Antimycobacterial activity against Mycobacterium tuberculosis H37Rv infected in BALB/c mouse assessed as reduction in bacterial burden in mouse spleen at 30 mg/kg, po administered for 4 weeks starting from day 28 post infection; type: functional; how it was run: as §2
[26] = Toxicity in BALB/c mouse infected with Mycobacterium tuberculosis H37Rv assessed as body weight loss at 10 to 30 mg/kg, po administered for 4 weeks starting from day 28 infection; type: organism-based; details: in vivo, 672 h
How it was run: (§3)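 Infected BALB/c mice received repeated oral dosing for 4 weeks in the chronic efficacy study. Adverse events were assessed as body weight loss, organ weight loss and gross pathology.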

[27] = Toxicity in BALB/c mouse infected with Mycobacterium tuberculosis H37Rv assessed as organ weight loss at 10 to 30 mg/kg, po administered for 4 weeks starting from day 28 infection; type: organism-based; details: in vivo, 672 h; how it was run: as §3
[28] = Toxicity in BALB/c mouse infected with Mycobacterium tuberculosis H37Rv assessed as gross pathology at 10 to 30 mg/kg, po administered for 4 weeks starting from day 28 infection; type: organism-based; details: in vivo, 672 h; how it was run: as §3
Bacillus subtilis = assay: Antibacterial activity against Bacillus subtilis; type: functional
[29] = tested on: Corynebacterium glutamicum; assay: Antibacterial activity against Corynebacterium glutamicum; type: functional
[30] = tested on: Corynebacterium pseudodiphtheriticum; assay: Antibacterial activity against Corynebacterium pseudodiphtheria; type: functional
[31] = tested on: Corynebacterium pseudotuberculosis; assay: Antibacterial activity against Corynebacterium pseudotuberculosis; type: functional
Enterococcus faecalis = assay: Antibacterial activity against Enterococcus faecalis; type: functional
Escherichia coli = assay: Antibacterial activity against Escherichia coli; type: functional
Listeria monocytogenes = assay: Antibacterial activity against Listeria monocytogenes; type: functional
Nocardia farcinica = assay: Antibacterial activity against Nocardia farcinica; type: functional
Proteus vulgaris = assay: Antibacterial activity against Proteus vulgaris; type: functional
Pseudomonas aeruginosa = assay: Antibacterial activity against Pseudomonas aeruginosa; type: functional
Pseudomonas putida = assay: Antibacterial activity against Pseudomonas putida; type: functional
Rhodococcus = assay: Antibacterial activity against Rhodococcus sps; type: functional
Prescottella equi = assay: Antibacterial activity against Rhodococcus equi; type: functional; details: Rhodococcus (subgen. Prescottella) equi
Staphylococcus aureus = assay: Antibacterial activity against Staphylococcus aureus; type: functional
[32] = Mycobacterium tuberculosis, H37Rv, read-out: MIC

## Cc1cc(C(=O)NCCF)c2ncn(Cc3ncnc(OC(F)F)c3C)c2c1
[1]; [32]
  MIC: < 0.39 µM
[2]
  IC50: 16 nM

## COc1ncnc(Cn2cnc3c(C(=O)NCCF)cc(C)cc32)c1C
[1]; [32]
  MIC: 0.78 µM (≈ 0.279 µg/mL)
[2]
  IC50: 8 nM

## Cc1cc(C(=O)NCCF)c2ncn(Cc3ncnc(N(C)C)c3C)c2c1
[1]; [32]
  MIC: < 0.39 µM
[2]
  IC50: 9 nM

## COc1cc(C(=O)NCC(F)F)c2ncn(Cc3ncnc(N(C)C)c3C)c2c1
[1]; [32]
  MIC: < 0.39 µM
[2]
  IC50: 9 nM

## COc1cc(C(=O)NCCF)c2ncn(Cc3ncnc(OC)c3C)c2c1
[1]; [32]
  MIC: < 0.39 µM
[2]
  IC50: 5 nM

## Cc1cc(C(=O)NCC(F)F)c2ncn(Cc3ncnc(N(C)C)c3C)c2c1
[1]; [32]
  MIC: < 0.39 µM
[2]
  IC50: 4 nM

## COc1ncnc(Cn2cc(C(=O)NCCO)c3ncc(C)cc32)c1C [TBA-7371]
[1]
  MIC: 0.78 µM (≈ 0.277 µg/mL)
[3]
  MBC: 1.56 µM (≈ 0.554 µg/mL)
[4]
  clearance: 27 mL/min/kg

## CO[C@H]1/C=C/O[C@@]2(C)Oc3c(C)c(O)c4c(O)c(c(/C=N/N5CCN(C)CC5)c(O)c4c3C2=O)NC(=O)/C(C)=C\C=C\[C@H](C)[C@H](O)[C@@H](C)[C@@H](O)[C@@H](C)[C@H](OC(C)=O)[C@@H]1C [RIFAMPIN]
[1]; [32]
  MIC: 0.01 µM (≈ 0.00823 µg/mL)

## COc1cc(C(=O)NCCF)c2ncn(Cc3ncnc(N(C)C)c3C)c2c1
[1]; [32]
  MIC: < 0.39 µM
[2]
  IC50: 16 nM
[5]
  logD: 2 to 2.1
[6]
  solubility: > 1000 µM
[7]
  fraction unbound: 0.31
[8]
  Papp A→B: 26 ×10⁻⁶ cm/s
[9]
  Papp B→A: 22 ×10⁻⁶ cm/s
Cytochrome P450 1A2
  IC50: > 50000 nM
Cytochrome P450 2C9
  IC50: > 50000 nM
Cytochrome P450 2C19
  IC50: > 50000 nM
Cytochrome P450 2D6
  IC50: > 50000 nM
Cytochrome P450 3A4
  IC50: > 50000 nM
[10]
  IC50: > 33000 nM

## C[C@H]1COC2(CCN(c3nc(=O)c4cc(C(F)(F)F)cc([N+](=O)[O-])c4s3)CC2)O1 [BTZ-043]
[1]; [32]
  MIC: 0.003 to 0.006 µM (≈ 0.00129 to 0.00259 µg/mL)

## COc1ncnc(Cn2cnc3c(C(=O)NCCF)cccc32)c1C
[1]; [32]
  MIC: 1.56 to 3.12 µM (≈ 0.536 to 1.07 µg/mL)
[2]
  IC50: 34 nM
[3]
  MBC: 1.56 µM (≈ 0.536 µg/mL)
[11]
  Activity: >3 log10CFU
[12]
  Activity: 1 log10CFU
[13]
  MIC: 0.78 to 1.56 µM (≈ 0.268 to 0.536 µg/mL)
[14]
  Tmax: 6 to 10 h
[5]
  logD: 1.9
[6]
  solubility: 152 µM (≈ 52.2 µg/mL)
[7]
  fraction unbound: 0.32
[8]
  Papp A→B: 37 ×10⁻⁶ cm/s
[9]
  Papp B→A: 14 ×10⁻⁶ cm/s
Cytochrome P450 1A2
  IC50: > 50000 nM
Cytochrome P450 2C9
  IC50: > 50000 nM
Cytochrome P450 2C19
  IC50: > 50000 nM
Cytochrome P450 2D6
  IC50: > 50000 nM
Cytochrome P450 3A4
  IC50: > 50000 nM
[10]
  IC50: > 33000 nM
[4]
  clearance: 48 mL/min/kg
[15]
  bioavailability: 114%
[16]
  Cmax: 5.1 µM
[17]
  Tmax: 2 h
[18]
  AUC(0-inf): 13.5 µM·h
[19]
  half-life: 4.5 h
[20]
  Cmax: 18.3 µM
[21]
  Tmax: 3 h
[22]
  AUC(0-inf): 78.6 µM·h
[23]
  half-life: 5.9 h
[24]
  Activity: 1.5 log10CFU
[25]
  Activity: 1 log10CFU
[26]
  Activity: Non-Toxic
[27]
  Activity: Non-Toxic
[28]
  Activity: Non-Toxic
Bacillus subtilis
  MIC: > 200 µM
[29]
  MIC: > 200 µM
[30]
  MIC: > 200 µM
[31]
  MIC: > 200 µM
Enterococcus faecalis
  MIC: > 200 µM
Escherichia coli
  MIC: > 200 µM
Listeria monocytogenes
  MIC: > 200 µM
Nocardia farcinica
  MIC: > 200 µM
Proteus vulgaris
  MIC: > 200 µM
Pseudomonas aeruginosa
  MIC: > 200 µM
Pseudomonas putida
  MIC: > 200 µM
Rhodococcus
  MIC: > 200 µM
Prescottella equi
  MIC: > 200 µM
Staphylococcus aureus
  MIC: > 200 µM

## COc1cc(C(=O)NCC(F)F)c2ncn(Cc3ncnc(OC(F)F)c3C)c2c1
[1]; [32]
  MIC: < 0.39 µM
[2]
  IC50: 5 nM

## NNC(=O)c1ccncc1 [ISONIAZID]
[1]; [32]
  MIC: 0.44 µM (≈ 0.0603 µg/mL)
